Assays:
[1] = test system: GFP transcript in LDR cells; assay type: cell-based, mouse; conditions: 200 nM, 24 h, relative to DMSO-treated cells
[2] = test system: acetylated H3 at the CMV promoter in LDR cells; assay: Chromatin immunoprecipitation of acetylated H3 at the CMV promoter; assay type: cell-based, mouse; conditions: 250 ng/mL, 24 h
How it was run: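 LDR cells (C127 mouse mammary line carrying a silenced CMV-GFP reporter; DMEM, 10% heat-inactivated FBS) treated with test compound at 250 ng/mL or DMSO vehicle (24 h per legend; overnight per methods). Formaldehyde cross-linking, then ChIP by standard protocol with anti-acetylated H3 antibody. After cross-link reversal, PCR with CMV-promoter primers run on a gel. Controls were a no-antibody background and 10% input.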

CC(/C=C/C(=O)NO)=C\[C@@H](C)C(=O)c1ccc(N(C)C)cc1 [Trichostatin A]
induction of GFP transcripts [1]: at least 5 fold
histone acetylation at the CMV promoter (ChIP) [2]: markedly increases
